The values below come from ChEMBL document CHEMBL5150070, “Tricyclic SpiroLactams Kill Mycobacteria In Vitro and In Vivo by Inhibiting Type II NADH Dehydrogenases” (J Med Chem, 2022).

Series [1] relates to Mycobacterium tuberculosis. The series is described as follows: Antimycobacterial activity against Mycobacterium tuberculosis H37Rv assessed as reduction in bacterial cell growth by measuring resazurin reduction incubated for 6 days by fluorescence microplate based assay. Format: functional. To be noted: time 6 day. (In general: Alamar Blue is a resazurin reagent that responds to reducing activity.)

The subject of series [2] is Mycobacterium tuberculosis. The series is described as follows: Antimycobacterial activity against Mycobacterium tuberculosis H37Rv infected in human A-THP1 macrophages assessed as viability of infected macrophages incubated for 96 hrs by fluorescence microplate assay. Format: functional, organism-based. In a few lines: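 THP-1 cells differentiated with 50 ng/mL PMA for 72 h, infected with log-phase H37Rv (MOI 10, 2 h), and extracellular bacteria killed with 50 µg/mL amikacin for 1 h. Cells detached and seeded at 5×10⁵/mL in RPMI-10% FBS with PMA onto pre-dispensed compound, 96 h at 37°C, 5% CO₂. Macrophage viability by 0.05% resazurin fluorescence.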

Series [3] relates to Mycobacterium marinum. The series is described as follows: In vivo antimycobacterial efficacy in Mycobacterium marinum expressing Wasabi infected zebrafish larvae assessed as prolongation of survival time at 4.8 uM treated for 4 days after 1 day post infection. Format: functional. To be noted: time 4 day.
The target in series [4] is T1, Type II NADH:quinone oxidoreductase NdhA (Mycobacterium tuberculosis, UniProt P95200).
T1 sequence (P95200 whole entry): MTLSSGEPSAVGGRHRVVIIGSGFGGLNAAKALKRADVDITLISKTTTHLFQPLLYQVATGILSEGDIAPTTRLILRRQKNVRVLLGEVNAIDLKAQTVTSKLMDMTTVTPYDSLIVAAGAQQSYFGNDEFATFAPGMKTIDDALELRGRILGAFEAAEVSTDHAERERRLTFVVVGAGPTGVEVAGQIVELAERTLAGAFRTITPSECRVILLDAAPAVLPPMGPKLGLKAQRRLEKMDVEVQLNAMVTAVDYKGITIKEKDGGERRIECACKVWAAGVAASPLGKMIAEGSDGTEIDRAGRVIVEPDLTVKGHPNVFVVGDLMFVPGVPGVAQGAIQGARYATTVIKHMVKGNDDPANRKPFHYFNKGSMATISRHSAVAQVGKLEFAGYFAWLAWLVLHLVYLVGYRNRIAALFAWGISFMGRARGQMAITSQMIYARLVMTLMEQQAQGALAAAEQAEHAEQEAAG
The series is described as follows: Inhibition of Mycobacterium smegmatis MC2 155 recombinant ndhA assessed as rate of NADH oxidation in the presence of an electron acceptor menadione. Details: species or system Mycolicibacterium smegmatis.

The subject of series [5] is Mycobacterium marinum. The series is described as follows: In vivo antimycobacterial efficacy in Mycobacterium marinum expressing Wasabi infected zebrafish larvae assessed as prolongation of survival treated for 4 days after 1 day post infection. Format: functional, organism-based. As to conditions: dose 0.3-1.2 µM, time 4.0 day, DDE = dose-dependent effect. The method, boiled down:
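Golden mutant or Tg(mpeg1:mCherry) zebrafish embryos were dechorionated and anaesthetised in 0.016% tricaine. At 30 hpf, 2–3 nL containing about 200–250 cfu of Wasabi-expressing M. marinum M (pTEC15) was injected into the caudal vein. The inoculum was confirmed by plating on 7H10. Embryos were kept in E3 at 28.5 °C, 12 per well, to follow infection and survival.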

The target in series [6] is Type II NADH:quinone oxidoreductase Ndh (Mycobacterium tuberculosis, UniProt P95160). The series is described as follows: Inhibition of Mycobacterium tuberculosis recombinant type II NADH dehydrogenase ndh expressed in Escherichia coli assessed as rate of NADH oxidation in the presence of an electron acceptor menadione. The method, boiled down: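 Purified N-terminal MBP-tagged Mtb Ndh (Rv1854c) expressed in E. coli, 70 nM, with 500 µM NADH in 50 mM HEPES pH 7.1 (K₂HPO₄). Compound pre-incubated 15 min at 25°C, reaction started with 100 µM menadione. NADH oxidation followed at 340 nm every 60 s. Rate taken from linear slope; IC50 is the mean ± SD of at least 3 independent experiments.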
Sequence of Type II NADH:quinone oxidoreductase Ndh (P95160 whole entry): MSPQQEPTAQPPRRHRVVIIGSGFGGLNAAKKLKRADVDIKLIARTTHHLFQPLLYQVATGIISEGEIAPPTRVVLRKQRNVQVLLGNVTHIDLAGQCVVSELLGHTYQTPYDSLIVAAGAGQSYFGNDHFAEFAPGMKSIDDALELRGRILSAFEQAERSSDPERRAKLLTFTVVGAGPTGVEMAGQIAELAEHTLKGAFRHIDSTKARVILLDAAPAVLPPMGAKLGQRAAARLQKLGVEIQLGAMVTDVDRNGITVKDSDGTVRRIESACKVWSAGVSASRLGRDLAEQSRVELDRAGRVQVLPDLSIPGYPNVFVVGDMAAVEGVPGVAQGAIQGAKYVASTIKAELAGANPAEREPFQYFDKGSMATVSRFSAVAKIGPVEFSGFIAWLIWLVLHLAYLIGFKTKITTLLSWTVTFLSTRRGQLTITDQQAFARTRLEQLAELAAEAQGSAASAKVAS

The nature of series [7]: Octanol/PBS partition coefficient, logD of compound at pH 7.4 measured after 2 hrs by shake flask method. Format: physicochemical. To be noted: octanol/water, pH 7.4, 2 h. The method, boiled down:
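A 10 mM DMSO stock was diluted 50-fold into 1:1 octanol:PBS pH 7.4 and shaken gently for 2 h at room temperature. Each phase was diluted 50-fold in MeOH and quantified by LC-MS/MS. LogD = log of the octanol/PBS concentration ratio from mass signals. Run in triplicate.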

The subject of series [8] is Mycobacterium marinum. The series is described as follows: in vivo antimycobacterial efficacy in Mycobacterium marinum infected zebrafish larvae assessed as reduction in bacterial burden at 0.25 to 2 micog/ml measured after 2 to 4 days off post infection. Format: functional, organism-based. As to conditions: time 2-4 day.
Series [9] can be described thus: Toxicity in noninfected zebrafish larvae assessed as larval development. More on the design: species or system Danio rerio. As to conditions: in vivo.
Series [10] is described as follows: Toxicity in noninfected zebrafish larvae assessed as toxic effect. Details: species or system Danio rerio. To be noted: in vivo.

≈ marks a conversion by molar mass, not a printed value. Calls of active or inactive are those of the source. The rule behind the calls is not given here.

Turning to `CC[C@H]1CO[C@]23CCN(Cc4ccccc4)C[C@H]2CCC(=O)N13`, in [1], the MIC98 amounted to 18.8 µM (≈ 5.91 µg/mL).

For `CC(C)[C@H]1CO[C@]23CCN(Cc4ccc(C(F)(F)F)nc4)C[C@H]2CCC(=O)N13`, the IC50 is 2400 nM in [2], 330 nM in series [4] and 32 nM in series [6]. For the same compound, in the series with Mycobacterium marinum [3], the Time came out at 3 days. In addition, the MIC98 in [1] was found to be 0.59 µM (≈ 0.234 µg/mL). Further, the Activity entry in the series with Mycobacterium marinum [5] was “Dde”; in series [9] it was “Non-Toxic”; in series [10] it was “Non-Toxic”. This compound also showed a logD in [7] of 2.7. The result in the series on Mycobacterium marinum [8] was Active.

Regarding `CC(C)(C)[C@H]1CO[C@]23CCN(Cc4ccccc4)C[C@H]2CCC(=O)N13`, the MIC98 in series [1] was determined as 25 µM (≈ 8.56 µg/mL).

For `NNC(=O)c1ccncc1` [ISONIAZID], the IC50 in series [2] was determined as 204 nM.

Regarding `CC[C@H](C)[C@H]1CO[C@]23CCN(Cc4ccccc4)C[C@H]2CCC(=O)N13`, in series [1], the MIC98 stood at 9.5 µM (≈ 3.25 µg/mL).

Turning to `COc1ccc(CN2CC[C@]34OC[C@H](C(C)C)N3C(=O)CC[C@@H]4C2)cc1`, the IC50 in series [4] came to 2340 nM; in series [6], 200 nM. The MIC98 in series [1] came out at 4.7 µM (≈ 1.68 µg/mL).

The term IC50 denotes the concentration at which inhibition is half-maximal. In general, logD refers to lipophilicity at a set pH, counting ionised and neutral species.
